Screens as filed in PubChem.
Rows were chosen to be rich in hits. Some 3% of all compounds tested hit in one or more screens of this group.
CendR NRP1 mod: alters CendR peptide binding to human NRP-1; O14786; FAM-RPARPAR peptide binding to NRP-1, fluorescence polarization; inhibition, % at 25 µM; 360,000 tested, 0.85% active;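 active = inhibition or corrected inhibition above about 18%, plus a signal ratio from 0.5 to 1.5, limit read from the data, passing the limit was not always enough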
PLCg1 inh: inhibitors of human phospholipase C gamma1 | purified PLC-gamma1, fluorogenic substrate, fluorescence | inhibition, % at 12.2 µM | 370,000 tested, 0.84% active | AID 720700; in the data active = inhibition above about 9.5%
Tn7 DDE FP: inhibitors of Tn7 peptide binding to human fibrin DD(E). FP displacement of FITC-Tn7 peptide from fibrin DD(E); 0% = median of compound wells per plate. inhibition, % at 8.3 µM. 370,000 tested, 0.13% active;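 active = inhibition above the mean of compounds falling within the control limits plus 3 SD of them, cut at about 14% in these data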
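Assay system: Fibrin-DD(E) protein isolated from polymerized human fibrin clots; read-out basis: percent inhibition; medium: Tris/NaCl/CaCl2 buffer, pH 7.8; signal: FP measurement; incubation: 10 min plus 3 h, room temperature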
PLC-beta3 inh: inhibitors of human phospholipase C beta3 | Q01970 | Purified PLC-beta3, fluorogenic substrate, fluorescence | inhibition, % at 12.2 µM | 370,000 tested, 0.18% active | AID 720704; in the data active = inhibition above about 11%
Target sequence (Q01970 whole entry, looked up): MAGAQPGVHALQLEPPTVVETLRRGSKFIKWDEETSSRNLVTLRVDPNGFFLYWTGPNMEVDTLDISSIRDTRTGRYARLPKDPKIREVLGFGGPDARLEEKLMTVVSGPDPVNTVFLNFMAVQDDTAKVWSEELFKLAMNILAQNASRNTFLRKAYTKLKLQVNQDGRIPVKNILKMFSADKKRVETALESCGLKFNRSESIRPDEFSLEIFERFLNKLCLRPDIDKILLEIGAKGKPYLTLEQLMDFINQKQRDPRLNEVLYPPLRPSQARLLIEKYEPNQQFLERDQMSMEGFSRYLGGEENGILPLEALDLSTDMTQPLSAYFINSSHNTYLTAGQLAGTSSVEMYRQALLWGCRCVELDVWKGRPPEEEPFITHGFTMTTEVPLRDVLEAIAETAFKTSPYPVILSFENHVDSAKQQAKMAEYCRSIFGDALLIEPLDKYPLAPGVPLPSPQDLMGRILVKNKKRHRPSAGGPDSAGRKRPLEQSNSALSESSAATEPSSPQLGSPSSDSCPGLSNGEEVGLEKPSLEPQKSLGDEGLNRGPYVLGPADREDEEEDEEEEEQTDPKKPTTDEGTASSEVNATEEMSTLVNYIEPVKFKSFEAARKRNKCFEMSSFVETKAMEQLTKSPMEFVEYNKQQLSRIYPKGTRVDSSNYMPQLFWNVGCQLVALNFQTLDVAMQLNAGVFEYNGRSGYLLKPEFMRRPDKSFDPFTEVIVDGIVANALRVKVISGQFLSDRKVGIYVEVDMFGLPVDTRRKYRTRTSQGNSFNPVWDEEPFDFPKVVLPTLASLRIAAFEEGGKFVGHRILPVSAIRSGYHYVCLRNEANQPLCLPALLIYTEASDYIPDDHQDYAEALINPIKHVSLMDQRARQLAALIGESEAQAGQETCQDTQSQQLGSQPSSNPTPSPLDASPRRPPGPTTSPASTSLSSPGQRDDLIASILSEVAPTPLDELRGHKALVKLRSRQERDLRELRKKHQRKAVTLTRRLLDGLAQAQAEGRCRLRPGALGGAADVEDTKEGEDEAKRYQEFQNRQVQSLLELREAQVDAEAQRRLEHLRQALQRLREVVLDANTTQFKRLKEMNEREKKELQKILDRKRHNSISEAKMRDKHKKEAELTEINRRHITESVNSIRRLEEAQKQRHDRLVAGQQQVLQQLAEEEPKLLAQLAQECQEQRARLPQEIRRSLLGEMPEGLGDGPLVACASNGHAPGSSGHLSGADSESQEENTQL
DDE Tn6 FP inh: disrupts Tn6 cyclic peptide binding to fibrin D-Dimer-E complex | AID 720509 | Fibrin DD(E) TRITC-Tn6 fluorescence polarization displacement | inhibition, % at 8.3 µM | 370,000 tested, 0.21% active;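 active = inhibition above a per-campaign cutoff: mean of compounds within control limits plus 3 SD, cut at about 15% in these data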
proKLK7 act: activates the human kallikrein-7 zymogen | P49862 | purified proKLK7, EDANS-DABCYL substrate fluorescence; 100% is mature enzyme control, 0% vehicle | activation, % at 7 µM | 370,000 tested, 0.9% active | AID 652039;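 active = activation above the mean of all tested compounds plus 3 SD, computed per campaign excluding outliers beyond control limits, cut at about 13% in these data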
KLK7 act conf: confirmation of human kallikrein-7 zymogen activators; shares compounds with proKLK7 act; purified proKLK7, EDANS-DABCYL substrate fluorescence; scaled: vehicle 0, mature enzyme 100; activation, % at 7 µM; 3,200 tested, 68% active; AID 686949;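 active = activation, as change over the incubation, above the mean of all tested compounds plus 3 SD, cut at about 13% in these data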
EDANS interfere: counter-screen for kallikrein-7 activators: EDANS-DABCYL optical interference | shares compounds with proKLK7 act | EDANS-DABCYL substrate fluorescence interference, no enzyme, 4 h; solvent 0%, active enzyme control 100% | activation, % at 7 µM | 3,200 tested, 80% active | AID 686952;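 active = activation above the all-compound mean plus 3 SD, ignoring values outside control-based bounds, cut at about 4.8% in these data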;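 also: value is the 4 h activation minus the activation read at time zero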
EDANS interf: optically interferes with EDANS-DABCYL fluorescence, kallikrein-7 activator counter-screen | EC50, µM | 250 tested, 20% active | EDANS-DABCYL peptide fluorescence interference, no enzyme | shares compounds with proKLK7 act;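 active = compounds that raise the fluorescence signal in this interference counterscreen, with EC50 at or below 10 µM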;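 also: intact quenched peptide substrate alone read at 355 nm excitation and 520 nm emission; signal is fluorescence gain from T0 to T4 after four hours at room temperature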
Numbers stand for hits; 0 = inactive; - = no result given.

SMILES | CendR NRP1 mod | PLCg1 inh | Tn7 DDE FP | PLC-beta3 inh | DDE Tn6 FP inh | proKLK7 act | KLK7 act conf | EDANS interfere | others
O=C(Nc1ccc(F)cc1F)C1CCN(c2nnc(-n3cccc3)s2)CC1 | - | 0 | 0 | 0 | 0 | 0 | - | -
CCCCOCCCNC(=S)Nc1ccc(S(=O)(=O)N2CCOCC2)cc1 | 0 | 0 | 0 | 0 | 0 | 0 | - | -
CC(=O)Oc1ccc2c3c(c(=O)oc2c1)CCCC3 | 0 | 0 | 0 | 0 | 0 | 495 | 688 | 685
C[C@]12c3[nH]c4cc(-c5ccco5)ccc4c3CCN1C(=O)[C@@H](CC(=O)NCCCn1ccnc1)C[C@@H]2C(=O)N1CCCCC1 | 0 | 0 | 0 | 0 | 0 | 105 | 40 | 61
COc1cccc(C(=O)Nc2cc(-c3cn4cccnc4n3)ccc2C)c1 | 0 | 0 | 0 | 0 | 0 | 31 | 0 | 0
O=c1[nH]cccc1-c1nc2ccccc2[nH]1 | 0 | 0 | 0 | 0 | 0 | 56 | 66 | 75
Cc1cc(C)cc(C(=O)OCCCN(C)C2CN(Cc3cn(Cc4cccc(F)c4)nn3)S(=O)(=O)C2)c1 (stereo unspecified) | - | 0 | 0 | 0 | 0 | 0 | - | -
O=C(CCc1ccccc1)N[C@H]1[C@H](OC(=O)c2cnccn2)CCC[C@@]12C(=O)N(Cc1ccccc1)c1ccccc12 | - | 0 | 0 | 0 | 0 | 0 | - | -
COc1ccc(NC(=O)c2ccc(S(=O)(=O)N3CC(C)CC(C)C3)cc2)cc1S(N)(=O)=O (stereo unspecified) | 0 | 0 | 0 | 0 | 0 | 18 | 24 | 14 | EDANS interf=0
C[C@H]1CCCN1c1ccc2c(c1)OCCCN(C1CC1)S2(=O)=O | - | 0 | 0 | 0 | 0 | 0 | - | -
CC1=Nc2ccccc2N=C(NC(=O)CSC(=S)N2CCN(C)CC2)C1c1ccccc1 (stereo unspecified) | 0 | 0 | 0 | 0 | 0 | 0 | - | -
Nc1ccccc1-c1nc2ccccc2[nH]1 | 0 | 0 | 0 | 0 | 0 | 69 | 0 | 0
NC1=NC[C@H](Cc2ccc(O)cc2)N1CC1CCCCC1 | 0 | 0 | 0 | 0 | 0 | 0 | - | -
CCNC(=O)COC(=O)c1cc(-c2ccc(OC)cc2)nc2ccccc12 | 0 | 0 | 0 | 0 | 0 | 174 | 208 | 260
COc1cccc(N2CCN(CC(=O)NCc3ccco3)CC2)c1 | - | 0 | 0 | 0 | 0 | 0 | - | -
C(=N\NC1=Nc2cccc3cccc1c23)/c1ccccc1 | 0 | 0 | 0 | 0 | 0 | 0 | - | -
Cc1ccc(C2=CC(c3ccc(C)cc3)n3ncnc3N2)cc1 (stereo unspecified) | 0 | 0 | 0 | 0 | 0 | 32 | 0 | 0
Cc1ccc(NC(=O)Cn2c(/C=C/c3ccccc3)nc3ccccc32)cc1C | 0 | 0 | 0 | 0 | 0 | 29 | 49 | 43
Cn1c(SCC(=O)Nc2ccccc2-c2ccccc2)nnc1-c1ccccc1 | - | 0 | 0 | 0 | 0 | 0 | - | -
CC[C@]12c3[nH]c4cc(-c5ccco5)ccc4c3CCN1C(=O)[C@@H](CC(=O)NCCCN(C)C)C[C@@H]2C(=O)N1CCN(C(=O)c2ccco2)CC1 | 0 | 0 | 0 | 0 | 0 | 84 | 47 | 63
O=c1nc(-c2ccccc2Cl)c2cc(F)ccc2[nH]1 | 0 | 0 | 0 | 0 | 0 | 19 | 31 | 26 | EDANS interf=0
CCN(CC)C(=O)c1cc2c(=O)n3cccc(C)c3nc2n1C | 0 | 0 | 0 | 0 | 0 | 22 | 15 | 21
CC(C)CCNC(=O)[C@H]1COC(O)([C@H](Cc2ccccc2)NC(=O)[C@@H](NC(=O)OCc2ccccc2)C(C)C)CN1C (stereo partly specified) | - | 0 | 0 | 0 | 0 | - | - | -
Cc1cc(O)cc(=O)n1-c1cccc(F)c1 | - | 0 | 0 | 0 | 0 | 0 | - | -
CCOC(=O)C1CCN(C(=O)c2cc3c(s2)-c2ccccc2OC3)CC1 | 0 | 0 | 0 | 0 | 0 | 14 | 0 | 0
SMILES | CendR NRP1 mod | PLCg1 inh | Tn7 DDE FP | PLC-beta3 inh | DDE Tn6 FP inh | proKLK7 act | KLK7 act conf | EDANS interfere | others
CCCCCC(C)NC(=O)CN1C(=O)NC(C)(c2ccc3ccccc3c2)C1=O (stereo unspecified) | 0 | 0 | 0 | 0 | 0 | 0 | - | -
C=CCN(C(=O)[C@@H](CCCC)[C@@H](O)c1ccc(C(C)=O)cc1)c1ccccc1 | - | 0 | 0 | 0 | 0 | 0 | - | -
COP(=O)(OC)c1nc(-c2cccc3ccccc23)oc1N1CCOCC1 | 0 | 0 | 0 | 0 | 0 | 77 | 63 | 64
COc1cccc(CNC(=O)[C@H]2CCCN2C(=O)[C@H]2CCCN2C(=O)OC(C)(C)C)c1 | - | 0 | 0 | 0 | 0 | 0 | - | -
COc1cccc(C=NNC(=O)CSc2nc3ccccc3[nH]2)c1O | - | 0 | 0 | 0 | 0 | 0 | - | -
CC(C)(C)OC(=O)N(CCc1ccccc1)Cc1ccc(OCc2cccc(NC(=O)C3CC3)c2)cc1 | 0 | 0 | 0 | 0 | 0 | 0 | - | -
Cc1cc(NCc2ccco2)nc2cc(O)ccc12 | 0 | 0 | 0 | 0 | 0 | 19 | 72 | 66
COc1ccc(/C=C2/CN(Cc3ccc(OC)cc3OC)C3=N[C@H](c4ccccc4)CC(=O)N32)cc1 | - | 0 | 0 | 0 | 0 | 0 | - | -
CC(C)(C)CC(=O)Nc1cccc(-c2cn3cccnc3n2)c1 | 0 | 0 | 0 | 0 | 0 | 25 | 16 | 19
c1ccc(-c2nc3nc4ccccc4nc3n2CC2CCCO2)cc1 (stereo unspecified) | 0 | 0 | 0 | 0 | 0 | 18 | 0 | 7.8
Cc1ccccc1Cn1cc(CN2[C@H](CC(C)C)COc3cc(Br)ccc3S2(=O)=O)nn1 | - | 0 | 0 | 0 | 0 | 0 | - | -
CCc1nc(SCC(=O)N2CCc3cc(OC)c(OC)cc3C2)c(C#N)cc1C | 0 | 0 | 0 | 0 | 0 | 13 | 0 | 0
COc1ccc(C2C=C(c3ccc(C)c(C)c3)Nc3ncnn32)c(OC)c1OC (stereo unspecified) | 0 | 0 | 0 | 0 | 0 | 18 | 24 | 30
CN1CCC[C@H]1CCNc1ccc2c(=O)c3ccccc3n(C)c2c1 | 0 | 0 | 0 | 0 | 0 | 49 | 84 | 80
Cc1cccc(C(=O)OC(C)CN2CCOCC2)c1 (stereo unspecified) | 0 | 0 | 0 | 0 | 0 | 0 | - | -
CCOP(=O)(c1ccccc1)C(O)c1ccc(F)cc1 (stereo unspecified) | 0 | 0 | 0 | 0 | 0 | 0 | - | -
Cc1ccc(/C=C2/NC(=O)N(Cc3ccccc3)C2=O)s1 | 0 | 0 | 0 | 0 | 0 | 17 | 0 | 0
